We go through 24 compounds from PubChem BioAssay.

Assay [1] is described as follows: S. cerevisiae growth inhibition in permissive medium (OD615), pilot counter-assay for S. cerevisiae lifespan shortening project, permissive growth control (AID 705;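 active means growth inhibition above 25% in both replicates, a cutoff set 3 SD above the mean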). The note with it: OD615, 24 h, at 10 µM, active compounds read high. Summed up:
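System: engineered DeaD yeast; Medium: permissive raffinose/galactose medium; Compound dosing: 10 µM single dose, 0.25% DMSO; Incubation: 4 h cell pre-growth, 24 h exposure at 30 °C; Technique: OD at 615 nm; Evaluation: growth inhibition from lowered OD615 after 24 h.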

Assay [2] in a line: S. cerevisiae growth inhibition in restrictive medium, OD615, pilot screen, restrictive growth control, yeast lifespan reduction project (AID 706;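 active means growth inhibition above a set limit, 3 SD over mean compound inhibition, in both replicates, cut at about 43% in these data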;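 further: modified DeaD lifespan yeast strain shifted to restrictive glucose medium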). The note with it: OD615, 48 h, at 10 µM, active compounds read high. In outline: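 Material: modified S. cerevisiae; buffer or medium: CSMM-D glucose medium; doses: one concentration, 10 µM final, 0.25% DMSO; incubation: 48 h compound exposure at 30 °C; detection: optical density at 615 nm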

The nature of assay [3]: doxorubicin toxicity protection in MRP-1 cells – H69AR cells, CellTiter-Glo, duplicate, MRP-1 activator project, pilot screen (AID 807;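 active means viability increase at or above a cutoff of the median across tested compounds plus 3 SD, cut at about 8.5% in these data, passing the limit was not always enough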;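 further: compound pretreatment 18-22 h then 72 h combined with doxorubicin; 0% = doxorubicin alone and 100% = vehicle without doxorubicin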). The note with it: H69AR viability with doxorubicin, CellTiter-Glo luminescence; at 10 µM; active compounds read high. (In general: ATP-based viability assays read luminescence as a measure of living cells.)
A short description of assay [4]: viability of HCT116 without oncogenic beta-catenin – human colon tumor cells, pilot screen (AID 823;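 active means cell viability at or below a set limit in both duplicate runs, the limit being the all-compound median minus 4 SD, cut at about 23% in these data, passing the limit was not always enough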;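 further: 0% = wells killed by 20 µM Hyamine and 100% = untreated DMSO cell wells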). The note with it: HCT116 beta-catenin knockout viability, CellTiter-Glo, 60 h; at 10 µM; active compounds read low.
A short description of assay [5]: viability of PTEN-null HCT116 cells – cell-based, HCT116 clonal line, CellTiter-Glo, pilot screen (AID 824;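 active means viability at or below 27.92% in each of two runs, the all-compound median minus 4 SD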;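 further: 0% = 20 µM Hyamine control and 100% = vehicle cell control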). Particulars: HCT116 PTEN-deleted viability, 60 h, at 10 µM, active compounds read low.
A short description of assay [6]: RAM pathway blockade in budding yeast – dse1pr::URA3 reporter, 5-FOA selection, pilot screen (AID 869;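 active means inhibition over a set limit, the all-compound mean plus 3 SD, in both replicate runs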;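 further: 0% = DMSO wells with no growth and 100% = 10 µM 1-NA-PP1 with full growth; RAM network block rescues cells from 5-FOA so hits raise OD615 growth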). The note with it: S. cerevisiae dse1pr::URA3 5-FOA growth, OD615, 2 d; at 10 µM; active compounds read high; strain carries analog-sensitive mutant Cbk1 kinase.
Assay [7] is described as follows: RAM signaling pathway blockade in yeast – S. cerevisiae, Pdr1DBD-CYC8 efflux-inhibited sensitized strain, primary screen (AID 1298).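 Further: 0% = DMSO untreated cells without growth and 100% = 10 µM 1-NA-PP1 full growth; higher means more yeast growth rescued from 5-FOA killing.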 Particulars: S. cerevisiae cbk1-as DSE1-URA3 strain, 5-FOA growth OD615, 2 d; at 50 µM; active compounds read high.

A number with no mark means an inactive call. Results filed as inconclusive are left out. Calls of active or inactive are those of the source.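 How the source made its calls, unless noted: active means RAM network inhibition above 8.4% in each of two replicates, 3 SD over the compound average; inconclusive means above 8.4% inhibition in only one replicate; inactive means 8.4% inhibition or less in each replicate.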

As a reminder, the viability is a read-out of living cells in per cent, often relative to untreated cells. Broadly, the inhibition is the drop in the measured response relative to a control, in per cent. For `Cc1ccc2c(c1)C(c1ccc(F)cc1)N(C(=O)C1CC1)CC(=O)N2` (stereo not drawn), the growth inhibition was -3.41% in assay [1] and -4.04% in assay [2]. Besides, the viability increase in assay [3] was -1.19%. For the same compound, the viability in assay [4] is 83%; in assay [5], 75.2%. Moreover, in assay [6], the inhibition is -0.015%. In addition, in assay [7], the RAM network inhibition was 1.7%.
Consider `N=c1c2c(n(Cc3ccc(F)cc3)c3c1CCC3)CCC2`, for which the growth inhibition in assay [1] was -12.2%; in assay [2] it was -14.7%. In addition, the viability increase in assay [3] was -0.55%. Further, the viability in assay [4] was 34.5%; in assay [5], 38.9%. Also, the inhibition in assay [6] was 0.8%. The RAM network inhibition in assay [7] was 0.77%.
With `O=C(NCCN1C(=O)C2C3C=CC(C3)C2C1=O)Nc1ccccc1O` (stereo not drawn), the growth inhibition is -6.45% in assay [1] and -1.21% in assay [2]. Moreover, the viability increase in assay [3] is -1.45%. In addition, the viability in assay [4] and in assay [5] was 106% throughout. Also, the inhibition in assay [6] is 1.5%. In assay [7], the RAM network inhibition is 4.02%.
For the compound `CCOc1cccc(OCCOCCN(C)Cc2ccccc2)c1`, the figures for the growth inhibition in assay [1] and in assay [2] were 2.5% and -3.23%, respectively. In assay [3], the viability increase is -4.15%. In addition, the viability was 75.3% in assay [4] and 78.9% in assay [5]. Besides, the inhibition in assay [6] is 0.55%. In assay [7], the RAM network inhibition is 0.2%.
On to `CCOC(=O)C(C)Sc1nnc(Cc2cc(=O)[nH]c(=O)[nH]2)n1-c1ccc(OCC)cc1` (stereo not drawn), for which the growth inhibition in assay [1] was 2.12%; in assay [2], -6.84%. Further, the viability increase in assay [3] is -0.85%. Also, the viability in assay [4] was 109%; in assay [5], 101%. Also, the inhibition in assay [6] is 0.75%. Besides, in assay [7], the RAM network inhibition was 2.89%.
Take `CCOC(=O)Nc1cc(C)c(Cl)cc1OC`: the results for the growth inhibition in assay [1] and in assay [2] were -8.55% and -0.98%, respectively. Further, in assay [3], the viability increase is -2.98%. For the same compound, the viability was 84.5% in assay [4] and 75.7% in assay [5]. Further, in assay [6], the inhibition was 2.17%. In addition, the RAM network inhibition in assay [7] was 5.3%.
In the case of `O=C1C(C=NCCN2CCOCC2)=C(O)c2ccccc21`, the growth inhibition was -15.9% in assay [1] and -26.8% in assay [2]. In assay [3], the viability increase was -1.88%. The results for the viability in assay [4] and in assay [5] were 100% and 92.4%, respectively. Besides, the inhibition in assay [6] is 2.4%. Moreover, the RAM network inhibition in assay [7] is 3.56%.
In the case of `COc1ccc(OC)c(CN2CCN(c3ccccc3OC)CC2)c1`, the results for the growth inhibition in assay [1] and in assay [2] were -7.27% and -8.51%, respectively. The viability increase in assay [3] was -0.4%. Moreover, the viability in assay [4] is 61.2%; in assay [5], 71.6%. Besides, the inhibition in assay [6] is 1.86%. Also, the RAM network inhibition in assay [7] was 5.18%.
Consider `CC1=CC(C)(C)Nc2ccc(OC(=O)c3ccco3)cc21`, for which the growth inhibition in assay [1] was 1.4%; in assay [2] it was -5.68%. The viability increase in assay [3] is -7.71%. The viability in assay [4] was 0.49% (active); in assay [5], 0.6% (active). The inhibition in assay [6] was 0.475%. Also, in assay [7], the RAM network inhibition is 0.98%.
Turning to `OCCNc1nc(Nc2ccccc2)nc(Nc2ccccc2)n1`, the growth inhibition was 14% in assay [1] and 4.96% in assay [2]. In addition, the viability increase in assay [3] is -1.23%. Also, the viability in assay [4] was 95.8%; in assay [5], 94%. In addition, the inhibition in assay [6] is -0.245%. The RAM network inhibition in assay [7] was -1.3%.
With `c1ccc(Nc2nc(N3CCOCC3)nc(N3CCOCC3)n2)cc1`, the growth inhibition in assay [1] was 5.75%; in assay [2], 6.58%. In addition, in assay [3], the viability increase is -6.19%. In addition, the values for the viability in assay [4] and in assay [5] were 67.9% and 67.2%, respectively. For the same compound, the inhibition in assay [6] is 0.65%. In addition, the RAM network inhibition in assay [7] is 1.44%.
Take `COc1ccc(C2N(c3ccc(Cl)cc3)C(=O)C3CCCN32)cc1` (stereo not drawn): the figures for the growth inhibition in assay [1] and in assay [2] were 1.46% and 0.035%, respectively. The viability increase in assay [3] was 0.55%. Also, the viability was 101% in assay [4] and 99.9% in assay [5]. The inhibition in assay [6] is 0.915%. Moreover, the RAM network inhibition in assay [7] was 0.88%.
Turning to `O=C(NCCc1cn2ccsc2n1)c1cccs1`, the growth inhibition is -14.1% in assay [1] and -12.4% in assay [2]. Further, the viability increase in assay [3] is -1.75%. In addition, the viability is 105% in assay [4] and 102% in assay [5]. Further, the inhibition in assay [6] was 1.29%. Besides, the RAM network inhibition in assay [7] was 3.51%.
In the case of `Cc1ccc(C)c(-n2nnnc2SCC(=O)Nc2cccc(-c3nnc4n3CCCCC4)c2)c1`, the growth inhibition in assay [1] is 12.3%; in assay [2], 54.4% (active). Moreover, the viability increase in assay [3] was -0.74%. Moreover, the viability in assay [4] is 97.7%; in assay [5], 90.9%. For the same compound, in assay [6], the inhibition was 1.77%. In assay [7], the RAM network inhibition is 6.57%.
Regarding `COc1cc(C(=O)Nc2cc(C)c(OCC(=O)N3CCOCC3)c(C)c2)cc(OC)c1OC`, the growth inhibition in assay [1] was -2.29%; in assay [2] it was 1.77%. Besides, the viability increase in assay [3] is -2.98%. The values for the viability in assay [4] and in assay [5] were 88.8% and 90.4%, respectively. In addition, the inhibition in assay [6] was 1.64%. The RAM network inhibition in assay [7] was 4.86%.
For `CCN1CCN(CC(=O)Nc2ccccc2)C(=O)C1=O`, the results for the growth inhibition in assay [1] and in assay [2] were -2.23% and 9.12%, respectively. For the same compound, the viability increase in assay [3] is 0.2%. Further, the viability in assay [4] is 103%; in assay [5], 107%. Also, the inhibition in assay [6] is 1.19%. Moreover, in assay [7], the RAM network inhibition is -0.21%.
Consider `CCC(c1ccccc1)c1nc(-c2ccccn2)no1` (stereo not drawn), for which the growth inhibition is -3.45% in assay [1] and -5.84% in assay [2]. Also, in assay [3], the viability increase is 1.44%. For the same compound, the values for the viability in assay [4] and in assay [5] were 91.8% and 97.8%, respectively. For the same compound, the inhibition in assay [6] was 0.495%. For the same compound, the RAM network inhibition in assay [7] is 3.77%.
Regarding `Cc1cccn2c(=O)c(C=NCc3ccco3)c(Nc3ccc(Cl)cc3)nc12`, the figures for the growth inhibition in assay [1] and in assay [2] were -14.3% and -2.91%, respectively. The viability increase in assay [3] is -6.81%. The viability in assay [4] is 79.7%; in assay [5], 76.1%. Further, in assay [6], the inhibition is 1.09%. Besides, the RAM network inhibition in assay [7] is 1.21%.
Consider `CNC(=O)CN1C(=O)CSc2ncccc21`, for which the growth inhibition in assay [1] is 10.1%; in assay [2], 2.23%. Besides, the viability increase in assay [3] is -0.85%. The viability in assay [4] was 101%; in assay [5], 92.2%. For the same compound, in assay [6], the inhibition was 1.78%. Moreover, the RAM network inhibition in assay [7] was -1.94%.
With `COc1ccc(Nc2ccc3c(c2)=NC2(CCCCC2)[N+]=3[O-])cc1`, the growth inhibition was -9.92% in assay [1] and -11.8% in assay [2]. For the same compound, the viability increase in assay [3] was -8.28%. Further, the values for the viability in assay [4] and in assay [5] were 2.19% (active) and 1.61% (active), respectively. Moreover, in assay [6], the inhibition is 4.35%. Also, the RAM network inhibition in assay [7] is 6.69%.
On to `Cn1c(C(=O)N2CCCC2)cc2c(=O)n(C)c3ccccc3c21`, for which the results for the growth inhibition in assay [1] and in assay [2] were -2.97% and 3.21%, respectively. In addition, the viability increase in assay [3] was -3.32%. The values for the viability in assay [4] and in assay [5] were 102% and 95.5%, respectively. For the same compound, the inhibition in assay [6] is 2.04%. In assay [7], the RAM network inhibition was -0.2%.
As for `O=C(Nc1ccc2nc(-c3cccnc3)[nH]c2c1)c1ccco1`, the growth inhibition in assay [1] is -2%; in assay [2], -20.3%. In addition, the viability increase in assay [3] was -2.85%. Also, the values for the viability in assay [4] and in assay [5] were 100% and 97.4%, respectively. Also, the inhibition in assay [6] is 0.845%. The RAM network inhibition in assay [7] was 4.67%.
`CCC(C)C1C(C#N)=C(N)Oc2n[nH]c(-c3ccccc3)c21` (stereo not drawn): the growth inhibition was -4.81% in assay [1] and -3.89% in assay [2]. The viability increase in assay [3] was -2.23%. Further, the viability was 97.3% in assay [4] and 94.3% in assay [5]. The inhibition in assay [6] was 1.06%. In addition, the RAM network inhibition in assay [7] is 5.9%.
Consider `CC(=O)N1c2ccccc2C(=O)C1N1CCCCC1` (stereo not drawn), for which the figures for the growth inhibition in assay [1] and in assay [2] were -3.63% and -9.52%, respectively. For the same compound, the viability increase in assay [3] is -3.42%. Also, the viability in assay [4] is 93.1%; in assay [5] it was 84.4%. Besides, the inhibition in assay [6] is 0.985%. The RAM network inhibition in assay [7] is -1.19%.
